Measured values published in ChEMBL document CHEMBL1142242, “Indanylacetic acid derivatives carrying 4-thiazolyl-phenoxy tail groups, a new class of potent PPAR alpha/gamma/delta pan agonists: synthesis, structure-activity relationship, and in vivo efficacy” (J Med Chem, 2007).
Blank lines part the entries; values can stand above or below the compound they belong to. Activity calls are given as the source filed them. The rule behind the calls is not given here.

Legend:
Mus musculus [1] = assay: Reduction of plasma triglyceride level in male human apoA1 transgenic mouse at 10 mg/kg; format: functional, organism-based; set-up: dose 10 mg/kg
Procedure, shortened: (§1)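 hApoA1 transgenic mice, 6 weeks old at purchase, grouped by equal baseline plasma triglyceride; oral dosing once daily for 7 days in 0.5% methylcellulose in water; bled ~24 h after last dose; plasma triglyceride and HDLc by autoanalyzer; mean ± SEM, 6-8 mice.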

Mus musculus [2] = assay: Increase of plasma HDLc level in male human apoA1 transgenic mouse at 10 mg/kg; format: functional, organism-based; set-up: dose 10 mg/kg; procedure, shortened: as §1
Mus musculus [3] = assay: Increase of plasma HDLc level in female human apoA1 transgenic mouse at 10 mg/kg; format: functional, organism-based; set-up: dose 10 mg/kg; procedure, shortened: as §1
Rattus norvegicus [4] = assay: Reduction of FFA level in ZDF rat at 1 mg/kg, po after 21 days; format: functional, organism-based; set-up: dose 1 mg/kg
Procedure, shortened: (§2)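 Male ZDF rats, on chow 4-8 weeks to confirm hyperglycemia, grouped by equal baseline blood glucose; oral dosing once daily for 21 days in 0.5% methylcellulose in water; bled ~24 h after last dose; plasma FFA measured.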

Rattus norvegicus [5] = assay: Reduction of FFA level in ZDF rat at 3 mg/kg, po after 21 days; format: functional, organism-based; set-up: dose 3 mg/kg; procedure, shortened: as §2
Syrian golden hamster [6] = assay: Reduction of VLDL level in fat fed hyperlipidemic Golden Syrian hamster at 10 mg/kg, po after 14 days; format: functional, organism-based; set-up: dose 10 mg/kg; conditions: Mesocricetus auratus
Procedure, shortened: (§3)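 Male Syrian Golden hamsters (≤7 weeks, 120-150 g) on high fat diet plus 10% fructose drinking water; bled day 10, then dosed orally once daily by weight for 14 days; necropsy day 24; EDTA plasma lipoproteins resolved by FPLC; mean ± SEM, 10 hamsters.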

Syrian golden hamster [7] = assay: Reduction of LDL level in fat fed hyperlipidemic Golden Syrian hamster at 10 mg/kg, po after 14 days; format: functional, organism-based; set-up: dose 10 mg/kg; conditions: Mesocricetus auratus; procedure, shortened: as §3
Syrian golden hamster [8] = assay: Increase of HDL/LDL ratio in fat fed hyperlipidemic Golden Syrian hamster at 10 mg/kg, po after 14 days; format: functional, organism-based; set-up: dose 10 mg/kg; conditions: Mesocricetus auratus; procedure, shortened: as §3
Mus musculus [9] = assay: Reduction of blood glucose level in orally dosed db/db mouse at 1 mg/kg after 8 days; format: functional, organism-based; set-up: dose 1 mg/kg
Procedure, shortened: (§4)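 Female db/db mice, on chow 3-4 weeks to confirm hyperglycemia, grouped by equal baseline blood glucose; oral dosing once daily in 0.5% methylcellulose in water; blood glucose by analyzer ~24 h after last dose; percent change vs vehicle = ((Tf/Ti)/(Vf/Vi) − 1) × 100.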

Mus musculus [10] = assay: Reduction of blood glucose level in orally dosed db/db mouse at 3 mg/kg after 8 days; format: functional, organism-based; set-up: dose 3 mg/kg; procedure, shortened: as §4
Mus musculus [11] = assay: Reduction of blood glucose level in orally dosed db/db mouse at 10 mg/kg after 8 days; format: functional, organism-based; set-up: dose 10 mg/kg; procedure, shortened: as §4
Estrogen receptor = Estrogen receptor (Mus musculus, UniProt O08537+P19785); assay: Displacement of [3H]O-estradiol from ER in Swiss mouse uteri; format: protein assay
[12] = molecular target: T1, Peroxisome proliferator-activated receptor alpha (Homo sapiens) (UniProt Q07869); assay: Agonist activity at human PPAR alpha expressed in CV1 cells by GAL4 transactivation assay; format: functional, cell-based; conditions: CV-1
T1 sequence (whole entry): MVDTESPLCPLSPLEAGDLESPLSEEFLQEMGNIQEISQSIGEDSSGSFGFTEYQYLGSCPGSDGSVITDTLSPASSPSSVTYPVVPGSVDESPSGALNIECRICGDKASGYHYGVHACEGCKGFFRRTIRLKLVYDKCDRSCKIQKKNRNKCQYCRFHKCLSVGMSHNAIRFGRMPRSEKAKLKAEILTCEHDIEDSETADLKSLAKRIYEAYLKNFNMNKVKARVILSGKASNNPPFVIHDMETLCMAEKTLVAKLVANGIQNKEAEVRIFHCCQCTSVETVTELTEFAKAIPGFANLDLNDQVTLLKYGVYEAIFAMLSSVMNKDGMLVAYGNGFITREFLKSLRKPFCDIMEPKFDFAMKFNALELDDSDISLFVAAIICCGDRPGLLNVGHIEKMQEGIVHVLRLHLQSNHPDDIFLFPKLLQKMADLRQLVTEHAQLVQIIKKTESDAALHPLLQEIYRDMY
Procedure, shortened: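 CV-1 cells plated, grown overnight at 37 °C in 5% CO₂, then transfected with GAL4-fused human PPARα ligand binding domain, pFR-LUC and pRL-SV40 reporter DNAs by lipofection. After a further overnight incubation, cells were exposed to compound or vehicle overnight. Activity was read as dual-luciferase reporter signal.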

[13] = molecular target: T2, Peroxisome proliferator-activated receptor alpha (Mus musculus) (UniProt P23204); assay: Agonist activity at mouse PPAR alpha; format: functional
T2 sequence (whole entry): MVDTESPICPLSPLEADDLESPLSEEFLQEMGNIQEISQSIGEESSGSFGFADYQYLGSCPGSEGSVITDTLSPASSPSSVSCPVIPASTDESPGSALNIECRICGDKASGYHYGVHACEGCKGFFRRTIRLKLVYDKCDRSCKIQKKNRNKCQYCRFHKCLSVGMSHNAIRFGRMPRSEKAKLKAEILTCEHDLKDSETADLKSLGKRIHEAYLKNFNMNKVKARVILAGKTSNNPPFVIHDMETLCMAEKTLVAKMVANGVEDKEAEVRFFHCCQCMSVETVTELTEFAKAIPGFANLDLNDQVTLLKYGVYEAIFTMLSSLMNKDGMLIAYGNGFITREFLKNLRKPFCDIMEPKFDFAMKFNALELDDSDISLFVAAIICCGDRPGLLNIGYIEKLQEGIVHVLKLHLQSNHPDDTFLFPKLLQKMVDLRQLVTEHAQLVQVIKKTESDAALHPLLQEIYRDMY

[14] = tested on: PPAR alpha (Mesocricetus auratus); assay: Agonist activity at Syrian Golden hamster PPAR alpha
Syrian golden hamster [15] = assay: Reduction of VLDL level in fat fed hyperlipidemic Golden Syrian hamster at 100 mg/kg, po after 14 days; format: functional, organism-based; set-up: dose 100 mg/kg; conditions: Mesocricetus auratus; procedure, shortened: as §3
Syrian golden hamster [16] = assay: Reduction of LDL level in fat fed hyperlipidemic Golden Syrian hamster at 100 mg/kg, po after 14 days; format: functional, organism-based; set-up: dose 100 mg/kg; conditions: Mesocricetus auratus; procedure, shortened: as §3
Syrian golden hamster [17] = assay: Increase of HDL/LDL ratio in fat fed hyperlipidemic Golden Syrian hamster at 100 mg/kg, po after 14 days; format: functional, organism-based; set-up: dose 100 mg/kg; conditions: Mesocricetus auratus; procedure, shortened: as §3
[18] = molecular target: T3, Peroxisome proliferator-activated receptor alpha (Homo sapiens, UniProt Q07869); assay: Agonist activity at human PPAR alpha by FRET assay; format: functional
T3 sequence (Q07869 whole entry): T1 sequence (whole entry)
Procedure, shortened: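 Human PPARα ligand binding domain (GST-tagged) association with biotin-labeled co-activator CBP; Eu-labeled anti-GST antibody and streptavidin-APC; incubated 2 h at rt in buffer with or without compound; fluorescence read at 615 or 655 nm emission, 340 nm excitation.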

[19] = molecular target: T4, Peroxisome proliferator-activated receptor delta (Homo sapiens, UniProt Q03181); assay: Agonist activity at human PPAR delta by FRET assay; format: functional
T4 sequence (Q03181 whole entry): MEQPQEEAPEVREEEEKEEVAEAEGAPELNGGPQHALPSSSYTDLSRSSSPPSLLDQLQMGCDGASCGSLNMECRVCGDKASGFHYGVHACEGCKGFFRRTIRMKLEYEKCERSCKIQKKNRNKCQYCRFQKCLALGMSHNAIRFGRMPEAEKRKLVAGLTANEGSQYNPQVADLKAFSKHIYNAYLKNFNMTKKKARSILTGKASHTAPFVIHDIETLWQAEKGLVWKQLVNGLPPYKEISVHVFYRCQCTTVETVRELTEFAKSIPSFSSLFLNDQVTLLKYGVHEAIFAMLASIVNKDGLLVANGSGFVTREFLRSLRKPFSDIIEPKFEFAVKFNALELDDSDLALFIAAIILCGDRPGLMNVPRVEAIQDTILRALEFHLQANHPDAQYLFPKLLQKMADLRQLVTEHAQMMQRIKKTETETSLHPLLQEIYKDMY

[20] = molecular target: T5, Peroxisome proliferator-activated receptor gamma (Mus musculus, UniProt P37238); assay: Agonist activity at PPAR gamma in mouse 3T3L1 cells assessed as increase in insulin receptor by IRBA; format: functional, cell-based, 3T3-L1
T5 sequence (P37238 whole entry): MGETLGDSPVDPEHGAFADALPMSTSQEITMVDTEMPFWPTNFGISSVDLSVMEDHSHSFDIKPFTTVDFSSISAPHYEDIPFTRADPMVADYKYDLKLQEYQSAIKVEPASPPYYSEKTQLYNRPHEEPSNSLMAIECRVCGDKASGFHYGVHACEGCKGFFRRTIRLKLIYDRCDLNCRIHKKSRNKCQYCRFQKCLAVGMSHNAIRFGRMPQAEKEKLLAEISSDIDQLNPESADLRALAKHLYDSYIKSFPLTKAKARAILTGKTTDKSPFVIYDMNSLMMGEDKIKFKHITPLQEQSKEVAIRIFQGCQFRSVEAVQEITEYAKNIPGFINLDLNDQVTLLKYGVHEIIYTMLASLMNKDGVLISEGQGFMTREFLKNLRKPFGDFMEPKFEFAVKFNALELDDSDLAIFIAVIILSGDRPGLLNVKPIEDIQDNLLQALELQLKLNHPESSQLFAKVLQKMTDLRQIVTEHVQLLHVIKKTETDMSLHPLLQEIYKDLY

- EC50 (Estrogen receptor): > 10000 nM
- Activity [12]: 88%
- Activity [13]: 25%
- Activity [14]: 100%
Structure (SMILES): CCCc1cc(C2=NC3OCCCC3S2)ccc1OCCCOc1ccc2c(c1)CC[C@H]2CC(=O)O (stereo partly specified)
- Activity (Mus musculus [1]): Dose-dependent effect
- Activity (Mus musculus [2]): Dose-dependent effect
- Activity (Mus musculus [3]): Active
- Activity (Rattus norvegicus [4]): Active
- Activity (Rattus norvegicus [5]): Active
- Activity (Syrian golden hamster [6]): Active
- Activity (Syrian golden hamster [7]): Active
- Activity (Syrian golden hamster [8]): Active
- Activity (Mus musculus [9]): Dose-dependent effect
- Activity (Mus musculus [10]): Dose-dependent effect
- Activity (Mus musculus [11]): Dose-dependent effect

Structure (SMILES): CC(C)OC(=O)C(C)(C)Oc1ccc(C(=O)c2ccc(Cl)cc2)cc1
- Activity (Syrian golden hamster [15]): Active
- Activity (Syrian golden hamster [16]): Active
- Activity (Syrian golden hamster [17]): Active

- EC50 [18]: 53 nM
- EC50 [19]: 4.1 nM
- EC50 [20]: 116 nM
Structure (SMILES): COc1cc(-c2nc3c(s2)CCC3)ccc1OCCCOc1ccc2c(c1)CC[C@H]2CC(=O)O
